Reference: ChEMBL document CHEMBL3044632, “Synthesis, crystal structure, and biological activity of 4-methyl-1,2,3-thiadiazole-containing 1,2,4-triazolo[3,4-b][1,3,4]thiadiazoles” (J Agric Food Chem, 2010)

Assays:
[1] = tested on: Tobacco mosaic virus; test: Antiviral activity against Tobacco mosaic virus (TMV) infected leaves assessed as viral inhibition at 50 ug/mL at 25 degC for 72 hr; type: functional
Procedure, shortened: (§1)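 Systemic acquired resistance induction was assayed in a tobacco–TMV system. The antivirus inhibition ratio was calculated from the average number of viral lesions on inoculated leaves, relative to the corresponding control.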

[2] = tested on: Phytophthora infestans; test: Fungicide activity against Phytophthora infestans assessed as growth inhibition at 50 ug/mL at 24 to 26 degC measured after 2 days; type: functional; conditions: 48 h, read-out: GI
[3] = tested on: Puccinia triticina; test: Fungicide activity against Puccinia triticina assessed as growth inhibition at 50 ug/mL at 24 to 26 degC measured after 2 days; type: functional; conditions: 48 h, read-out: GI
[4] = tested on: Mycosphaerella arachidis; test: Fungicide activity against Mycosphaerella arachidis assessed as growth inhibition at 50 ug/mL at 24 to 26 degC measured after 2 days; type: functional; conditions: 48 h, read-out: GI
[5] = tested on: Fusarium oxysporum; test: Fungicide activity against Fusarium oxysporum assessed as growth inhibition at 50 ug/mL at 24 to 26 degC measured after 2 days; type: functional; conditions: 48 h, read-out: GI
[6] = tested on: Colletotrichum lagenaria; test: Fungicide activity against Colletotrichum lagenaria assessed as growth inhibition at 50 ug/mL at 24 to 26 degC measured after 2 days; type: functional; conditions: 48 h, read-out: GI
[7] = tested on: Botryosphaeria berengeriana; test: Fungicide activity against Botryosphaeria berengeriana assessed as growth inhibition at 50 ug/mL at 24 to 26 degC measured after 2 days; type: functional; conditions: 48 h, read-out: GI
[8] = tested on: Alternaria solani; test: Fungicide activity against Alternaria solani assessed as growth inhibition at 50 ug/mL at 24 to 26 degC measured after 2 days; type: functional; conditions: 48 h, read-out: GI
[9] = tested on: Thanatephorus cucumeris; test: Fungicide activity against Thanatephorus cucumeris assessed as growth inhibition at 50 ug/mL at 24 to 26 degC measured after 2 days; type: functional; conditions: 48 h, read-out: GI
[10] = tested on: Nicotiana tabacum; test: Phytotoxicity against Nicotiana tabacum (tobacco) plant at 50 to 500 ug/mL; type: organism-based; conditions: in vivo
[11] = tested on: Cercospora beticola; test: Fungicide activity against Cercospora beticola assessed as growth inhibition at 50 ug/mL at 24 to 26 degC measured after 2 days; type: functional; conditions: 48 h, read-out: GI
[12] = tested on: Fusarium graminearum; test: Fungicide activity against Fusarium graminearum assessed as growth inhibition at 50 ug/mL at 24 to 26 degC measured after 2 days; type: functional; conditions: 48 h, read-out: GI
[13] = tested on: Tobacco mosaic virus; test: Antiviral activity against Tobacco mosaic virus (TMV) infected leaves assessed as viral inhibition at 500 ug/mL at 25 degC for 72 hr; type: functional; procedure, shortened: as §1
[14] = tested on: Tobacco mosaic virus; test: Antiviral activity against Tobacco mosaic virus (TMV) infected leaves assessed as viral inhibition at 100 ug/mL at 25 degC for 72 hr; type: functional; procedure, shortened: as §1
[15] = tested on: Botrytis cinerea; test: Fungicide activity against Botryotinia fuckeliana assessed as growth inhibition at 50 ug/mL at 24 to 26 degC measured after 2 days; type: functional; conditions: 48 h, read-out: GI
[16] = tested on: Rhizoctonia solani; test: Fungicide activity against Rhizoctonia solani Kuhn assessed as growth inhibition at 50 ug/mL at 24 to 26 degC measured after 2 days; type: functional; conditions: 48 h, read-out: GI

Row | SMILES | inhibition at 50 µg/mL [1] [%] | inhibition of growth at 50 µg/mL [2] [%] | inhibition of growth at 50 µg/mL [3] [%] | inhibition of growth at 50 µg/mL [4] [%] | inhibition of growth at 50 µg/mL [5] [%] | inhibition of growth at 50 µg/mL [6] [%] | inhibition of growth at 50 µg/mL [7] [%] | inhibition of growth at 50 µg/mL [8] [%] | inhibition of growth at 50 µg/mL [9] [%] | Activity [10] | inhibition of growth at 50 µg/mL [11] [%] | inhibition of growth at 50 µg/mL [12] [%] | inhibition at 500 µg/mL [13] [%] | inhibition at 100 µg/mL [14] [%] | inhibition of growth at 50 µg/mL [15] [%] | inhibition of growth at 50 µg/mL [16] [%]
1 | COc1cccc(C2=NN3C(c4snnc4C)=NNC3S2)c1 (stereo not drawn) | 0 | 17.3 | 31.6 | 18.2 | 19.4 | 0 | 45.2 | 23.3 | 60.8 | Toxic | 14.3 |  |  |  |  | 
2 | Cc1nnsc1C1=NNC2SC(c3cccc(OC(F)(F)F)c3)=NN12 (stereo not drawn) |  | 17.8 |  | 23.1 | 18.6 | 13.8 | 25.6 | 23.7 | 35.2 | Toxic | 35.7 | 4.8 | 37.5 | 30 | 68.9 | 
3 | Cc1nnsc1C1=NNC2SC(c3ccccc3OC(F)(F)F)=NN12 (stereo not drawn) | 25 | 0 | 0 | 7.7 | 86 | 45.5 | 15.4 | 4.8 | 35.7 | Toxic | 0 |  |  |  |  | 5.6
4 | Cc1nnsc1C1=NNC2SC(c3ccc([N+](=O)[O-])cc3)=NN12 (stereo not drawn) |  | 22.2 |  | 30.8 | 20.9 | 13.8 | 34.9 | 26.7 | 32.4 | Toxic | 14.3 | 11.9 | 52.9 | 16.7 | 60 | 
5 | Cc1nnsc1C1=NNC2SC(C(C)(C)C)=NN12 (stereo not drawn) | 7.89 | 14.7 | 26.3 | 36.4 | 13.9 | 5.88 | 17.7 | 16.7 | 56.7 | Toxic | 23.8 |  |  |  |  | 
6 | COc1ccccc1C1=NN2C(c3snnc3C)=NNC2S1 (stereo not drawn) | 40 | 11.1 |  | 25 | 17.2 | 27.3 | 24.4 | 30 | 32.8 | Toxic | 30 | 18.2 |  |  | 50 | 
7 | Cc1nnsc1C1=NNC2SC(c3ccccc3F)=NN12 (stereo not drawn) |  | 20 | 21.1 | 18.2 | 19.4 | 11.8 | 24.2 | 40 | 58.8 | Toxic | 23.8 |  | 53.6 | 9.5 |  | 
8 | Cc1nnsc1C1=NNC2SC(COc3ccc(Cl)cc3Cl)=NN12 (stereo not drawn) | 0 | 12.1 |  | 31 | 3 | 19.2 | 23.8 | 31.3 | 33.3 | Toxic | 20 | 12.5 |  |  |  | 
9 | Cc1nnsc1C1=NNC2SC(c3cccc(F)c3)=NN12 (stereo not drawn) |  | 0 |  | 23.5 | 10 | 0 | 54.1 | 37.1 | 32.8 | Toxic | 27.3 | 40.5 | 30.7 | 24.2 | 75 | 
